# Assay outcomes (PubChem)
# Shown are actives, neighbours in structure and some others; about 3.9% of the full set was active somewhere.
# CHOP inhibitor = inhibitors of CHOP promoter induction, primary screen, cell-based, unfolded protein response, luciferase reporter | CHO-K1 CHOP-promoter luciferase, tunicamycin-induced, 15-18 h | inhibition, % at 10 µM | actives 3.8% (n = 220,000) | AID 2732, 2010;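 active means compounds that reduced the stress-induced luciferase reporter signal by more than about 70% of percent inhibition, limit read from the data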;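 further: 0% = tunicamycin plus vehicle and 100% = wells without tunicamycin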
# 697 NFkB inh = inhibitors of PMA/ionomycin-induced NF-kB reporter, 697 cells, primary screen, B-cell NF-kB inhibitor project, cell-based, luminescence, uHTS | actives 0.33% (n = 330,000) | 697 B-cell NF-kB luciferase reporter, 16 h | AID 435022, 2010 | inhibition, % at 4 µM; in the data active means inhibition above about 35%
# UPR CHOP act = activators of apoptotic CHOP UPR arm, primary screen, cell-based, CHO-CHOP luciferase reporter, luminescence, uHTS | UPR activation; percent of tunicamycin response over DMSO baseline | activation, % at 10 µM | actives 0.34% (n = 330,000) | AID 449763, 2010;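 active means at 10 µM dose, activation of 40% or more, normalized to positive control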;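 further: 100% = tunicamycin at 10 µg/mL and 0% = DMSO alone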
#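 Test system: CHO CHOP reporter cells. Input: 500 CHO-CHOP cells per well. Medium: F12 with 10% FBS. Technique: luciferase luminescence. Measure: percent activation relative to tunicamycin control. Dosing: 10 µM compound, 0.5% DMSO. Timing: 16-18 h cell attachment, then 6 h compound exposure, 37 °C.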
# Jurkat NFkB inh = inhibitors of induced NF-kB luciferase reporter, primary screen, TCR NF-kB activation inhibitor project, cell-based, luminescence, uHTS; Jurkat, PMA/ionomycin-induced NF-kB luciferase reporter; AID 435003, 2010; inhibition, % at 4 µM; actives 0.53% (n = 330,000); in the data active means inhibition above about 50%
# Gli-Sufu antag = Gli-Sufu pathway antagonists, primary screen, luciferase luminescence, Sufu-KO-LIGHT cells, uHTS; Sufu-KO-LIGHT fibroblasts, Gli luciferase reporter luminescence; inhibition, % at 5 µM; actives 0.74% (n = 340,000); AID 588413, 2011;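 active means inhibition above about 55%, limit read from the data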;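 further: 0% = DMSO-treated cells and 100% = wells with medium but no cells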
# UPR XBP1 act = activators of adaptive XBP1 UPR arm, primary screen, cell-based, CHO-XBP1 luciferase reporter, luminescence, uHTS; IRE1-XBP1 UPR activation; percent of tunicamycin response, DMSO as zero; activation, % at 20 µM; actives 0.33% (n = 330,000);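 active means versus positive control, 20 µM dose yields 30% or more activation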;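 further: 100% = tunicamycin at 10 µg/mL and 0% = DMSO only wells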
#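 Signal: luciferase luminescence; Assay system: CHO-XBP1 luciferase reporter cells; Amount: one thousand reporter cells per well; Dosing: 20 µM single concentration, DMSO 1%; Benchmarks: high control tunicamycin 10 µg/mL final, low control DMSO vehicle only; Schedule: 6 h compound exposure at 37 °C, 5% CO2; Evaluation: percent activation relative to tunicamycin reference.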
# 697 NFkB conf = PMA/ionomycin-induced NF-kB reporter inhibitors, 697 retest, confirmation, B-cell NF-kB inhibitor project, cell-based, luminescence, single concentration. 697 B-cell NF-kB luciferase, 16 h. actives 35% (n = 2,000). inhibition, % at 4 µM. shares compounds with 697 NFkB inh; in the data active means inhibition mostly above about 28%, no sharp cut-off; inactive means mostly below about 22%
# * marks the source's active call; other numbers are inactive results; i = inactive; x = no result given.
SMILES,CHOP inhibitor,697 NFkB inh,UPR CHOP act,Jurkat NFkB inh,Gli-Sufu antag,UPR XBP1 act,697 NFkB conf
Cc1nc2ccccc2c(=O)n1NC(=O)c1cccc(Cl)c1,x,-7,-1,-2,31,1,x
CCCCn1c2c(c(=N)c3ccccc31)CCC2,10,44*,1,48,32,0,46*
CCOC(=O)C1CCN(CC(=O)Nc2c(C(=O)OC)[nH]c3ccc(Cl)cc23)CC1,x,-13,-2,24,-7,7,x
Cc1cccc(/C=N/NC(=O)c2ccc3c(c2)OCCO3)c1O,x,-352,-6,-112,x,-10,-465
CCCC[n+]1ccn(-c2nc3ccccc3nc2[N-]S(=O)(=O)c2ccc(Br)cc2)c1,-29,37*,1,10,11,-4,16
CCCOc1ccc(N/C=C/C(=O)c2cc(OC)c(OC)c(OC)c2)cc1,x,-1,1,1,2,-5,x
COC(=O)c1ccccc1Nc1ccnc(Cl)n1,x,5,-2,5,-7,1,x
COc1cc(C(=O)Nc2cc(C)c(OCC(=O)N3CCOCC3)c(C)c2)cc(OC)c1OC,10,36*,2,5,-4,2,32*
CC(C)(C)c1ccc(S(=O)(=O)NCc2ccccn2)cc1,x,6,0,-8,4,0,x
COc1ccc(C(=O)Nc2ccc3ccccc3n2)c(OC)c1OC,x,-435,-2,-134,-11,-8,-442
COCCCNC(=S)NCCNc1nc2c(C)c(C)ccc2cc1C#N,41,x,x,x,19,x,x
NS(=O)(=O)c1ccc(NC2=CC(=O)C(=O)c3ccccc32)cc1,x,12,16,-4,-11,10,x
CCOc1cc(/C=N/NC(=O)c2ccc(NC(=O)C3CC3)cc2)ccc1O,x,39*,0,22,3,-3,19
Cc1cc(C)nc(Sc2ccc([N+](=O)[O-])cc2[N+](=O)[O-])n1,-9,41*,17,-14,4,-3,29*
CC(CCc1ccccc1)NC(=O)CCCn1ncn2c(cc3occc32)c1=O (stereo not drawn),x,4,-1,-8,5,-3,x
CCOC(=O)c1cc2c(=O)n3ccccc3nc2n(C)c1=NC(=O)c1c(-c2c(F)cccc2Cl)noc1C,x,48*,2,-15,3,5,5
O=C(N/N=C\c1ccc(F)cc1)c1ccc(Cn2cc(Br)c([N+](=O)[O-])n2)o1,-20,37*,2,6,-5,-2,15
O=c1[nH]c(NCCO)nnc1Cc1ccccc1,x,18,1,3,2,-1,x
N/C(=N\c1nc2ccccc2o1)NC(=O)c1ccccc1NC(=O)c1ccccc1,38,-12,0,-4,-1,5,x
COc1ccc(NC(=O)C2CCN(c3cc(-c4ccccc4)nc4ncnn34)CC2)cc1OC,17,40*,-1,24,9,-1,8
Clc1ccc(C=Cc2ccccn2)c(Cl)c1,x,x,x,x,-84,x,x
CC(C)CC(NC(=O)C1CCC(=O)N1C(=O)OCc1ccccc1)C(=O)NC(Cc1ccccc1)C(N)=O (stereo not drawn),x,-3,-1,6,-27,-2,x
C[C@H](NC(=O)c1ncn(C)c1C(=O)N[C@@H](C)c1ccccc1)c1ccccc1,x,-7,1,-11,-6,1,x
CCSC1=C(C#N)C(c2ccc(Cl)cc2)C2=C(CCCC2=O)N1 (stereo not drawn),64,35*,-4,4,0,-2,13
COc1ccc(C2CC(c3ccccc3)=NN2S(=O)(=O)c2ccccc2)cc1 (stereo not drawn),5,-15,-1,1,4,1,x
SMILES,CHOP inhibitor,697 NFkB inh,UPR CHOP act,Jurkat NFkB inh,Gli-Sufu antag,UPR XBP1 act,697 NFkB conf
O=C(/C=C\Nc1ccccn1)c1ccc(Cl)cc1,23,-284,-7,-73,-87,-8,-238
N#C/C(=C/c1ccc(-c2ccc(S(N)(=O)=O)cc2)o1)C(=O)Nc1ccccc1,39,12,1,11,3,10,x
CCNS(=O)(=O)c1ccc2c3c(cccc13)C(=O)N2,23,38*,-2,5,8,0,19
COc1ccc(NC(=S)NCc2ccccc2)c(OC)c1,x,43*,0,-3,-3,-5,30*
COc1cc(C(=O)NCc2ccccc2)ccc1OC(F)F,5,-9,-2,-2,4,-3,x
CNC(=O)COC(=O)c1cccnc1SC,-5,35*,-2,5,-2,-2,12
CCCCn1c(N)c(N(CCC(C)C)C(=O)C2CCCC2)c(=O)[nH]c1=O,x,14,0,-8,0,4,x
CCCCCn1c(CN2CCN(c3cccc(Cl)c3)CC2)nc2c1c(=O)[nH]c(=O)n2C,65,-7,2,3,16,4,x
OCC[C@@H]1C[C@@H](O)[C@H](O)[C@]2(Cc3ccccc3O2)O1,x,16,-1,-8,3,3,x
COC(=O)c1ccccc1NC(=S)NC(=O)c1ccc2c(c1)OCO2,x,46*,1,1,-4,-3,9
Clc1cccc(-c2cc3nc4c(c(NCc5ccco5)n3n2)CCCC4)c1,11,-327,3,-111,-12,6,-347
O=C(c1cc(S(=O)(=O)N2CCN(c3ccccc3)CC2)ccc1Cl)N1CCCCCCC1,x,-2,2,17,17,-2,x
Cn1c(=O)oc2cc(S(=O)(=O)N3CCC(C(=O)NCc4ccccc4)CC3)ccc21,x,21,0,-5,-3,-3,x
Cn1c(=O)[nH]c(=O)c2c1nc(N1CCOCC1)n2CCSc1nnnn1-c1ccccc1,-1,38*,0,12,3,-1,18
O=C(CN1C(=O)c2ccccc2S1(=O)=O)c1ccc(Cl)cc1Cl,x,74*,-9,-14,90*,-9,74*
